# Measured values reported in PubChem BioAssay AID1229 (Sanford-Burnham Center for Chemical Genomics, 2008).
# The whole screen tested about 190,000 compounds, of which about 10 (0.005%) were called active.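 Rule for the calls: active = diaphorase activity raised at least twofold by the compound at 20 µM; inactive = activation factor below 2.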 This excerpt belongs to a sample that is enriched for actives.
# Experiment: compounds boosting diaphorase resazurin reduction – biochemical, uHTS, resorufin fluorescence, counter-screen for diaphorase-coupled primary assays, primary screen (AID 1229)
# Settings: Diaphorase/resazurin coupled assay, 16 min, at 20 µM, hits give high values, 1 = vehicle wells, 0 = NADH-free wells
# Outline: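 Measured by – red resorufin fluorescence at 544/590 nm excitation/emission · Test system – Clostridium kluyveri diaphorase, purified enzyme · Incubation – reaction time 16 min, room temperature · Buffer or medium – 50 mM HEPES pH 7.4 with 4.542 mM MgCl2, 0.005% Tween 20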
row,Structure (SMILES),activation factor
1,CCC(C)N(C(=O)COC(=O)C1C(C(=O)OC)=C(C)NC(C)=C1C(=O)OC)C1CCS(=O)(=O)C1 (stereo not drawn),0.9 (inactive)
2,COc1ccc(CCNC(=O)CSc2nc3[nH]ncc3c(=O)n2-c2cccc(C(F)(F)F)c2)cc1OC,0.9 (inactive)
3,O=c1cc(CO)oc(C(Nc2cccc(C(F)(F)F)c2)c2ccccn2)c1O (stereo not drawn),0.7 (inactive)
4,COc1ccc(Br)cc1/C=N/Nc1ccc(Cl)c(C(=O)O)c1,0.9 (inactive)
5,C=CCNCCCCOc1ccccc1,1.1 (inactive)
6,CC(C)(C)CC(C)(C)NCC(O)COCCOc1ccc(Br)cc1 (stereo not drawn),0.9 (inactive)
7,COc1ccc([N+](=O)[O-])cc1NC(=O)c1ccc(N(Cc2ccccc2C)S(C)(=O)=O)cc1,0.9 (inactive)
8,Cc1nc([N+](=O)[O-])cn1CC(=O)Nc1ccc2c(c1)OCO2,0.9 (inactive)
9,O=C(NCc1ccccc1)C1=C[C@@H](c2ccc(C(F)(F)F)cc2)C[C@@H](OCc2ccc(CO)cc2)O1,0.6 (inactive)
10,O=C(NCCCn1ccnc1)c1cc(-c2ccccc2)on1,1 (inactive)
11,COc1ccc(OC)c(S(=O)(=O)NCCC(C)C)c1,1.1 (inactive)
12,[O-][n+]1onc2c1CCc1[nH]c(-c3ccccc3)nc1-2,0.9 (inactive)
13,Cc1cccc(NC(=O)Nc2ccc3c(c2)OCO3)n1,0.8 (inactive)
14,Cc1cccc(C(=O)OCC(=O)NCC(C)C)c1O,0.9 (inactive)
15,C/C(Cn1nnc2ccccc21)=N\OC(=O)c1cc(F)c(F)cc1Cl,0.9 (inactive)
16,CCOC(=O)CSc1nc(C)cc2c1C(=O)OC2,1 (inactive)
17,CCOc1ccc(NS(=O)(=O)c2cc(C)c(C)cc2C)cc1,0.8 (inactive)
18,Cc1cc(C(=O)NNC(=S)NC(C)c2ccccc2)cs1 (stereo not drawn),1 (inactive)
19,Cc1cccc(-n2c(Cc3cc(=O)[nH]c(=O)[nH]3)nnc2SCC(=O)Nc2cccc(C(F)(F)F)c2)c1,1 (inactive)

row,Structure (SMILES),activation factor
1,O=C(C1=C[C@H](c2coc3ccccc3c2=O)C[C@H](OCc2ccc(CO)cc2)O1)N1CCOCC1,0.8 (inactive)
2,Cc1ccnc(NC(=O)CCC(=O)N(CC(=O)NCCc2ccccc2)Cc2cccs2)c1,1 (inactive)
3,CNC(=O)c1ccc(NC(=O)c2cccc(C(F)(F)F)c2)cc1,0.9 (inactive)
4,CC(=O)Nc1ccc(S(=O)(=O)Nc2nccc(/C=C/c3ccccc3F)n2)cc1,0.8 (inactive)
5,CCCCn1nc(C(=O)Nc2ccc(S(=O)(=O)Nc3ncccn3)cc2)c2ccccc2c1=O,0.9 (inactive)
6,Cc1cc(F)ccc1S(=O)(=O)Nc1ncnc2scc(-c3ccc(F)cc3)c12,0.8 (inactive)
7,O=C(COc1cccc(F)c1)Oc1ccc(C(=O)c2ccccc2)cc1,0.9 (inactive)
8,O=C1NC2(CCCCCC2)C(=O)N1CCS(=O)(=O)Oc1ccccc1,1 (inactive)
9,CCOC(=O)C(C)Sc1nnc(CSc2nc3nc(C)cc(C)n3n2)o1 (stereo not drawn),1 (inactive)
10,O=C(COC(=O)c1ccc(Cl)nc1)NCc1ccc2c(c1)OCO2,1 (inactive)
11,Cc1cc(C)nc(SCC(=O)N(C)C)n1,1 (inactive)
12,O=C(NC1CCCC1)C(c1ccc(N2CCOCC2)cc1)N(C(=O)c1ccco1)c1ccccc1F (stereo not drawn),0.9 (inactive)
13,CC1CCCCC1NC(=O)/C(C#N)=C/C=C/c1ccccc1[N+](=O)[O-] (stereo not drawn),0.8 (inactive)
14,Cc1ccc(C(=O)OC(C)CN2CCOCC2)cc1 (stereo not drawn),1 (inactive)
15,O=C1c2ccccc2C(=O)N1CCC(O)C[N+](=O)[O-] (stereo not drawn),1 (inactive)
16,CONc1nc2nonc2nc1NOC,0.9 (inactive)
17,Cc1cc(Cl)ccc1NC(=S)NCCCN1CCCC1=O,1 (inactive)
18,CCn1cc(-c2cc(C(=O)O)on2)c(C)n1,0.9 (inactive)
19,O=C(NC1CCCC1)C(NS(=O)(=O)c1ccc(Br)s1)c1ccccc1 (stereo not drawn),0.9 (inactive)
